{"source": "PubChem BioAssay AID977617", "about": "(Broad Institute, 2014)", "key": {"[1]": {"test": "A549 cell cytotoxicity, dose response, cytotoxicity control, CellTiter-Glo luminescence, dry powder, set 13 (AID 977617)", "conditions": "A549 viability, CellTiter-Glo ATP luminescence, 72 h; at 26 µM (top of the series)", "method_in_brief": "(§1)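 Material: A549 human lung carcinoma cells, cell-based viability / Input: 1000 cells/well / Dosing: multiple compound concentrations / Timing: 24 h settling, 72 h 37 °C exposure, 5 min reagent / Measured by: luminescence of cellular ATP, CellTiter-Glo diluted 1:1 in PBS / Read-out: ATP signal as viability surrogate, signal drop meaning cytotoxicity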"}, "[2]": {"test_system": "A549 viability, CellTiter-Glo ATP luminescence, 72 h", "test": "A549 cell cytotoxicity, dose response, cytotoxicity control, CellTiter-Glo luminescence, dry powder, set 13 (AID 977617)", "method_in_brief": "as §1"}}, "note": "Several values for one entry are separate records, joined by “and”; a condition that tells them apart may be missing. Equal values may be shown once. Activity calls are given as the source filed them.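 Rule for the calls: active = cell killing, with a fitted half-maximal concentration at or below twice the top valid dose tested; inconclusive = flat fit with a moderate signal drop, or a poor fit; inactive = effect in the rising direction, plus the rest.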", "data": [{"smiles": "C[C@H](O)C#Cc1ccc2c(c1)O[C@@H](CN(C)Cc1ccc(-c3ccccc3)cc1)[C@@H](C)CN([C@H](C)CO)S2(=O)=O", "values": [{"measurement": "activity change, negative = cytotoxicity", "setting": "[1]", "value": "12.2% (inactive)"}]}, {"smiles": "COc1ccccc1-c1ccc(CN(C)C[C@@H]2Oc3cc(C#C[C@@H](C)O)ccc3S(=O)(=O)N([C@@H](C)CO)C[C@@H]2C)cc1", "values": [{"measurement": "AC50", "setting": "[2]", "value": 12.9, "unit": "µM"}]}, {"smiles": "C[C@@H](O)C#Cc1ccc2c(c1)O[C@H](CN(C)Cc1ccc(-c3ccccc3)cc1)[C@@H](C)CN([C@@H](C)CO)S2(=O)=O", "values": [{"measurement": "AC50", "setting": "[2]", "value": 19.4, "unit": "µM"}]}, {"smiles": "C[C@@H](O)C#Cc1ccc2c(c1)O[C@@H](CN(C)Cc1ccc(-c3ccc(Cl)cc3)cc1)[C@@H](C)CN([C@@H](C)CO)S2(=O)=O", "values": [{"measurement": "AC50", "setting": "[2]", "value": 9.62, "unit": "µM"}]}, {"smiles": "COc1ccc(-c2ccc(CN(C)C[C@@H]3Oc4cc(C#C[C@@H](C)O)ccc4S(=O)(=O)N([C@@H](C)CO)C[C@@H]3C)cc2)cc1", "values": [{"measurement": "AC50", "setting": "[2]", "value": 14.1, "unit": "µM"}]}, {"smiles": "C[C@@H](O)C#Cc1ccc2c(c1)O[C@@H](CN(C)Cc1ccncc1)[C@@H](C)CN([C@@H](C)CO)S2(=O)=O", "values": [{"measurement": "activity change, negative = cytotoxicity", "setting": "[1]", "value": "-7.94% (inactive)"}]}, {"smiles": "C[C@@H](O)C#Cc1ccc2c(c1)O[C@@H](CN(C)Cc1ccc(-c3ccccc3Cl)cc1)[C@@H](C)CN([C@@H](C)CO)S2(=O)=O", "values": [{"measurement": "AC50", "setting": "[2]", "value": 14.4, "unit": "µM"}]}, {"smiles": "C[C@H]1CN([C@@H](C)CO)S(=O)(=O)c2ccc(Br)cc2O[C@H]1CN(C)Cc1ccc(-c2ccccc2)cc1", "values": [{"measurement": "activity change, negative = cytotoxicity", "setting": "[1]", "value": "-3.47% (inactive)"}]}, {"smiles": "C[C@@H](O)C#Cc1ccc2c(c1)O[C@@H](CN(C)Cc1ccc(-c3ccccc3)cc1)[C@@H](C)CN([C@@H](C)CO)S2(=O)=O", "values": [{"measurement": "AC50", "setting": "[2]", "value": "17.7 µM and 19 µM"}]}, {"smiles": "C[C@@H](O)C#Cc1ccc2c(c1)O[C@@H](CN(C)S(=O)(=O)c1ccc(-c3ccccc3)cc1)[C@@H](C)CN([C@@H](C)CO)S2(=O)=O", "values": [{"measurement": "activity change, negative = cytotoxicity", "setting": "[1]", "value": "0.446% (inactive)"}]}, {"smiles": "C[C@H](O)C#Cc1ccc2c(c1)O[C@H](CN(C)Cc1ccc(-c3ccccc3)cc1)[C@@H](C)CN([C@@H](C)CO)S2(=O)=O", "values": [{"measurement": "AC50", "setting": "[2]", "value": 6, "unit": "µM"}]}, {"smiles": "C[C@@H](O)C#Cc1ccc2c(c1)O[C@@H](CN(C)Cc1cccnc1)[C@@H](C)CN([C@@H](C)CO)S2(=O)=O", "values": [{"measurement": "activity change, negative = cytotoxicity", "setting": "[1]", "value": "-0.989% (inactive)"}]}, {"smiles": "Cc1ccccc1-c1ccc(CN(C)C[C@@H]2Oc3cc(C#C[C@@H](C)O)ccc3S(=O)(=O)N([C@@H](C)CO)C[C@@H]2C)cc1", "values": [{"measurement": "AC50", "setting": "[2]", "value": 16.7, "unit": "µM"}]}, {"smiles": "C[C@@H]1CN([C@@H](C)CO)S(=O)(=O)c2ccc(C#C[C@@H](C)O)cc2O[C@H]1CN(C)Cc1ccc(-c2ccccc2)cc1", "values": [{"measurement": "AC50", "setting": "[2]", "value": 26.1, "unit": "µM"}]}, {"smiles": "C[C@H](O)C#Cc1ccc2c(c1)O[C@H](CN(C)Cc1ccc(-c3ccccc3)cc1)[C@@H](C)CN([C@H](C)CO)S2(=O)=O", "values": [{"measurement": "AC50", "setting": "[2]", "value": 19.4, "unit": "µM"}]}, {"smiles": "C[C@H](CO)N1C[C@H](C)[C@@H](CN(C)Cc2ccc(-c3ccccc3)cc2)Oc2cc(C#C[C@@H](C)O)ccc2S1(=O)=O", "values": [{"measurement": "AC50", "setting": "[2]", "value": 27.1, "unit": "µM"}]}, {"smiles": "Cc1cccc(-c2ccc(CN(C)C[C@@H]3Oc4cc(C#C[C@@H](C)O)ccc4S(=O)(=O)N([C@@H](C)CO)C[C@@H]3C)cc2)c1", "values": [{"measurement": "AC50", "setting": "[2]", "value": 15, "unit": "µM"}]}, {"smiles": "C[C@@H](O)C#Cc1ccc2c(c1)O[C@@H](CN(C)C(=O)c1ccc(-c3ccccc3)cc1)[C@@H](C)CN([C@@H](C)CO)S2(=O)=O", "values": [{"measurement": "activity change, negative = cytotoxicity", "setting": "[1]", "value": "-7.04% (inactive)"}]}, {"smiles": "COc1cccc(-c2ccc(CN(C)C[C@@H]3Oc4cc(C#C[C@@H](C)O)ccc4S(=O)(=O)N([C@@H](C)CO)C[C@@H]3C)cc2)c1", "values": [{"measurement": "AC50", "setting": "[2]", "value": 15.2, "unit": "µM"}]}, {"smiles": "CO[C@H]1CN(C)C(=O)c2ccc(NC(=O)c3ccc(F)cc3)cc2OC[C@H](C)N(C(=O)c2ccc(F)cc2)C[C@@H]1C", "values": [{"measurement": "activity change, negative = cytotoxicity", "setting": "[1]", "value": "2.69% (inactive)"}]}, {"smiles": "C[C@H]1CN([C@@H](C)CO)S(=O)(=O)c2ccc(C#CC(C)(C)O)cc2O[C@H]1CN(C)Cc1ccc(-c2ccccc2)cc1", "values": [{"measurement": "AC50", "setting": "[2]", "value": 19.9, "unit": "µM"}]}, {"smiles": "C[C@H](O)C#Cc1ccc2c(c1)O[C@@H](CN(C)Cc1ccc(-c3ccccc3)cc1)[C@@H](C)CN([C@@H](C)CO)S2(=O)=O", "values": [{"measurement": "AC50", "setting": "[2]", "value": 22.6, "unit": "µM"}]}, {"smiles": "C[C@H](O)C#Cc1ccc2c(c1)O[C@@H](CN(C)Cc1ccc(-c3ccccc3)cc1)[C@H](C)CN([C@H](C)CO)S2(=O)=O", "values": [{"measurement": "AC50", "setting": "[2]", "value": 22.1, "unit": "µM"}]}, {"smiles": "C[C@H](O)C#Cc1ccc2c(c1)O[C@@H](CN(C)Cc1ccc(-c3ccccc3)cc1)[C@H](C)CN([C@@H](C)CO)S2(=O)=O", "values": [{"measurement": "AC50", "setting": "[2]", "value": 26.1, "unit": "µM"}]}, {"smiles": "CNC[C@@H]1Oc2cc(Br)ccc2S(=O)(=O)N([C@@H](C)CO)C[C@@H]1C", "values": [{"measurement": "activity change, negative = cytotoxicity", "setting": "[1]", "value": "-12.1% (inactive)"}]}, {"smiles": "C[C@@H](O)C#Cc1ccc2c(c1)O[C@@H](CN(C)Cc1ccc(-c3cccc(Cl)c3)cc1)[C@@H](C)CN([C@@H](C)CO)S2(=O)=O", "values": [{"measurement": "AC50", "setting": "[2]", "value": 14.1, "unit": "µM"}]}, {"smiles": "Cc1ccc(-c2ccc(CN(C)C[C@@H]3Oc4cc(C#C[C@@H](C)O)ccc4S(=O)(=O)N([C@@H](C)CO)C[C@@H]3C)cc2)cc1", "values": [{"measurement": "AC50", "setting": "[2]", "value": 15.7, "unit": "µM"}]}, {"smiles": "COc1ccc(-c2ccc3c(c2)O[C@@H](CN(C)Cc2ccc(-c4ccccc4)cc2)[C@@H](C)CN([C@@H](C)CO)S3(=O)=O)cc1", "values": [{"measurement": "activity change, negative = cytotoxicity", "setting": "[1]", "value": "-11.8% (inactive)"}]}]}
